Experimental data reported in ChEMBL document CHEMBL1811770, “Synthesis and structural investigation of some pyrimido[5,4-c]quinolin-4(3H)-one derivatives with a long-chain arylpiperazine moiety as potent 5-HT(1A/2A) and 5-HT(7) receptor ligands” (Eur J Med Chem, 2011).

These compounds were tested against 5-hydroxytryptamine receptor 2A (Rattus norvegicus) (UniProt P14842) (assay: Displacement of [3H]ketanserin from 5HT2A receptor in rat cortex membrane at 10^-6 M by radioligand binding assay). Details: not given.
Type: cell membranes
Method in brief: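 Single-point screen at 1 µM, reported as % inhibition of [3H]-ketanserin (88.0 Ci/mmol) binding. Non-specific binding was defined with 1 µM methysergide. Compounds inhibiting at least 85% went on to full competition.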

Sequence of 5-hydroxytryptamine receptor 2A (Rattus norvegicus) (P14842 whole entry): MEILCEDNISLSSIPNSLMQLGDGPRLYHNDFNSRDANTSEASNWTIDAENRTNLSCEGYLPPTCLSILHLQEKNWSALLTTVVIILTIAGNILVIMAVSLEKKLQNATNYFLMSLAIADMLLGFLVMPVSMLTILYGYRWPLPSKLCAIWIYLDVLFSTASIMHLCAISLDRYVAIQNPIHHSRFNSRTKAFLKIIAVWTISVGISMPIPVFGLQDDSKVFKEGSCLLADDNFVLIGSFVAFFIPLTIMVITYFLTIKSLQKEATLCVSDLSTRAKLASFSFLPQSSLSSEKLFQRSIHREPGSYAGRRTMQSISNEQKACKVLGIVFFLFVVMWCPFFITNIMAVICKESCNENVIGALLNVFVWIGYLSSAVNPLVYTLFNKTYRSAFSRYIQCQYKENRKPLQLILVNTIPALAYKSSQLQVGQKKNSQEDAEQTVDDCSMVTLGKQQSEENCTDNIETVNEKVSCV

inhibition [%] | Compound
79 | O=c1c2cnc3ccccc3c2ncn1CCCCN1CCN(c2ccccc2F)CC1
40 | Cc1ccc2c(c1)ncc1c(=O)n(CCCN3CCN(c4cccc(Cl)c4)CC3)cnc12
8 | COc1ccccc1N1CCN(CCCn2cnc3c(cnc4ccccc43)c2=O)CC1
63 | O=c1c2cnc3ccccc3c2ncn1CCCN1CCN(c2cccc(Cl)c2)CC1
14 | O=c1c2cnc3ccccc3c2ncn1CCN1CCN(c2ccc(F)cc2)CC1
64 | COc1ccccc1N1CCN(CCCCn2cnc3c(cnc4ccccc43)c2=O)CC1
26 | COc1cccc(N2CCN(CCCn3cnc4c(cnc5ccccc54)c3=O)CC2)c1
17 | O=c1c2cnc3ccccc3c2ncn1CCN1CCN(c2ccccc2Cl)CC1
76 | O=c1c2cnc3ccccc3c2ncn1CCCCN1CCN(c2ccccc2)CC1
22 | O=c1c2cnc3ccccc3c2ncn1CCN1CCN(c2cccc(Cl)c2)CC1
48 | COc1ccc(N2CCN(CCCCn3cnc4c(cnc5ccccc54)c3=O)CC2)cc1
82 | O=c1c2cnc3ccccc3c2ncn1CCCCN1CCN(c2ccc(F)cc2)CC1
66 | O=c1c2cnc3ccccc3c2ncn1CCCN1CCN(c2ccccc2)CC1
27 | O=c1c2cnc3ccccc3c2ncn1CCCN1CCN(c2ccccc2F)CC1
73 | O=c1c2cnc3ccccc3c2ncn1CCCN1CCN(c2ccc(F)cc2)CC1
5 | COc1ccccc1N1CCN(CCCn2cnc3c(cnc4ccc(C)cc43)c2=O)CC1
25 | O=c1c2cnc3ccccc3c2ncn1CCN1CCN(c2ccccc2F)CC1
45 | Cc1ccc2c(c1)ncc1c(=O)n(CCCCN3CCN(c4ccccc4F)CC3)cnc12
56 | Cc1ccc2ncc3c(=O)n(CCCCN4CCN(c5ccc(F)cc5)CC4)cnc3c2c1
9 | COc1ccc(N2CCN(CCn3cnc4c(cnc5cc(C)ccc54)c3=O)CC2)cc1
23 | COc1ccc(N2CCN(CCCn3cnc4c(cnc5ccccc54)c3=O)CC2)cc1
72 | O=c1c2cnc3ccccc3c2ncn1CCCCN1CCN(c2ccccc2Cl)CC1
44 | O=c1c2cnc3ccccc3c2ncn1CCCN1CCN(c2cccc(C(F)(F)F)c2)CC1
41 | O=c1c2cnc3ccccc3c2ncn1CCCN1CCN(c2ccccc2Cl)CC1
43 | COc1ccccc1N1CCN(CCCCn2cnc3c(cnc4cc(C)ccc43)c2=O)CC1
44 | Cc1ccc2c(c1)ncc1c(=O)n(CCCN3CCN(c4ccccc4)CC3)cnc12
48 | COc1ccccc1N1CCN(CCCCn2cnc3c(cnc4ccc(C)cc43)c2=O)CC1
61 | O=c1c2cnc3ccccc3c2ncn1CCCCN1CCN(c2cccc(C(F)(F)F)c2)CC1

Each compound was assayed against T1, 5-hydroxytryptamine receptor 1A (Rattus norvegicus, UniProt P19327) (assay: Displacement of [3H]8-OH-DPAT from 5HT1A receptor in rat hippocampal membrane by radioligand binding assay). Details: not given.
T1 sequence (P19327 whole entry): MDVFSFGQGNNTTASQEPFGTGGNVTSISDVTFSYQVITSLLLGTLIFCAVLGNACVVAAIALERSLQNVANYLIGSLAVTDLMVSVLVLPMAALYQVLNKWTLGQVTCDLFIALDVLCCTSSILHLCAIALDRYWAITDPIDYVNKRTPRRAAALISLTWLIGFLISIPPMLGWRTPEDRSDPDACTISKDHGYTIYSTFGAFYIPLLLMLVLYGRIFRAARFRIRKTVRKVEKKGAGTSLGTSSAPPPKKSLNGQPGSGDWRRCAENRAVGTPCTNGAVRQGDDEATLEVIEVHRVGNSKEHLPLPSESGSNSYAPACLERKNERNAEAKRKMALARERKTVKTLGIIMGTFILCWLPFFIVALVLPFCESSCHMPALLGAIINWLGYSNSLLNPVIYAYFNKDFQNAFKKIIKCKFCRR
Type: cell membranes, Hippocampus
Method in brief: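 Rat hippocampal membranes were incubated with [3H]-8-OH-DPAT (170 Ci/mmol), with 10 µM 5-HT for non-specific binding. Competition used 7–9 test concentrations, each in triplicate, to give Ki. Values are means of three experiments run in triplicate.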

Ki [nM] | Compound
63 | O=c1c2cnc3ccccc3c2ncn1CCCCN1CCN(c2ccccc2F)CC1
20 | COc1ccccc1N1CCN(CCCn2cnc3c(cnc4ccccc43)c2=O)CC1
80 | O=c1c2cnc3ccccc3c2ncn1CCCN1CCN(c2cccc(Cl)c2)CC1
6 | COc1ccccc1N1CCN(CCCCn2cnc3c(cnc4ccccc43)c2=O)CC1
120 | COc1cccc(N2CCN(CCCn3cnc4c(cnc5ccccc54)c3=O)CC2)c1
78 | O=c1c2cnc3ccccc3c2ncn1CCN1CCN(c2ccccc2Cl)CC1
28 | O=c1c2cnc3ccccc3c2ncn1CCCCN1CCN(c2ccccc2)CC1
55 | O=c1c2cnc3ccccc3c2ncn1CCN1CCN(c2cccc(Cl)c2)CC1
47 | O=c1c2cnc3ccccc3c2ncn1CCCN1CCN(c2ccccc2)CC1
55 | O=c1c2cnc3ccccc3c2ncn1CCCN1CCN(c2ccccc2F)CC1
129 | O=c1c2cnc3ccccc3c2ncn1CCCN1CCN(c2ccc(F)cc2)CC1
26 | COc1ccccc1N1CCN(CCCn2cnc3c(cnc4ccc(C)cc43)c2=O)CC1
83 | Cc1ccc2c(c1)ncc1c(=O)n(CCCCN3CCN(c4ccccc4F)CC3)cnc12
17 | O=c1c2cnc3ccccc3c2ncn1CCCCN1CCN(c2ccccc2Cl)CC1
243 | O=c1c2cnc3ccccc3c2ncn1CCCN1CCN(c2cccc(C(F)(F)F)c2)CC1
93 | O=c1c2cnc3ccccc3c2ncn1CCCN1CCN(c2ccccc2Cl)CC1
20 | COc1ccccc1N1CCN(CCCCn2cnc3c(cnc4cc(C)ccc43)c2=O)CC1
125 | Cc1ccc2c(c1)ncc1c(=O)n(CCCN3CCN(c4ccccc4)CC3)cnc12
8 | COc1ccccc1N1CCN(CCCCn2cnc3c(cnc4ccc(C)cc43)c2=O)CC1
127 | O=c1c2cnc3ccccc3c2ncn1CCCCN1CCN(c2cccc(C(F)(F)F)c2)CC1

The compounds below were run against 5-hydroxytryptamine receptor 7 (Homo sapiens, UniProt P34969) (assay: Displacement of [3H]-5-CT from human 5-HT7b receptor expressed in HEK293 cells by radioligand binding assay). Details: not given.
Type: cell-based
Method in brief: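 Membranes from HEK-293 cells stably expressing human 5-HT7b receptor, with [3H]-5-CT (93.0 Ci/mmol) as radioligand. Full competition used 7–9 concentrations of test compound, each run in triplicate. Ki was derived from the inhibition.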

Sequence of 5-hydroxytryptamine receptor 7 (P34969 whole entry): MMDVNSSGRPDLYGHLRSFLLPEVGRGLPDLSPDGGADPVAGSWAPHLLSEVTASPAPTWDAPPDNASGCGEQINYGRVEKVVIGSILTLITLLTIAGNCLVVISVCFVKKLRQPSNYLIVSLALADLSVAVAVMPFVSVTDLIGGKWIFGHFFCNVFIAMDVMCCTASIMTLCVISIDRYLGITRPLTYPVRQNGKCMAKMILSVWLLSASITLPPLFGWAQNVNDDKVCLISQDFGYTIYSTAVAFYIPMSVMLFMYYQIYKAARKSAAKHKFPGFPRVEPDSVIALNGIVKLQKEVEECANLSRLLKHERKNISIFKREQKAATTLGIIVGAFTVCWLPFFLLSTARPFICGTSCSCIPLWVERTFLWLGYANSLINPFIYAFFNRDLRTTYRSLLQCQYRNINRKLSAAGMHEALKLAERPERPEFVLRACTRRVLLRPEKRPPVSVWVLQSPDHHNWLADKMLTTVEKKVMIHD

Ki [nM] | Compound
739 | O=c1c2cnc3ccccc3c2ncn1CCCCN1CCN(c2ccccc2F)CC1
276 | COc1ccccc1N1CCN(CCCCn2cnc3c(cnc4ccccc43)c2=O)CC1
612 | O=c1c2cnc3ccccc3c2ncn1CCCCN1CCN(c2ccccc2)CC1
> 10000 | COc1ccc(N2CCN(CCCCn3cnc4c(cnc5ccccc54)c3=O)CC2)cc1
404 | O=c1c2cnc3ccccc3c2ncn1CCCCN1CCN(c2ccc(F)cc2)CC1
153 | O=c1c2cnc3ccccc3c2ncn1CCCCN1CCN(c2ccccc2Cl)CC1
418 | O=c1c2cnc3ccccc3c2ncn1CCCCN1CCN(c2cccc(C(F)(F)F)c2)CC1

What follows are compounds tested against T2, 5-hydroxytryptamine receptor 1A (Rattus norvegicus) (UniProt P19327) (assay: Displacement of [3H]8-OH-DPAT from 5HT1A receptor in rat hippocampal membrane at 10^-6 M by radioligand binding assay). Details: Hippocampus.
T2 sequence (whole entry): T1 sequence (P19327 whole entry)
Type: cell membranes
Method in brief: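 Single-point screen at 1 µM on rat hippocampal membranes, reported as % inhibition of [3H]-8-OH-DPAT (170 Ci/mmol) binding. Non-specific binding was defined with 10 µM 5-HT. Compounds inhibiting at least 85% went on to full competition.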

inhibition [%] | Compound
96 | O=c1c2cnc3ccccc3c2ncn1CCCCN1CCN(c2ccccc2F)CC1
73 | Cc1ccc2c(c1)ncc1c(=O)n(CCCN3CCN(c4cccc(Cl)c4)CC3)cnc12
97 | COc1ccccc1N1CCN(CCCn2cnc3c(cnc4ccccc43)c2=O)CC1
91 | O=c1c2cnc3ccccc3c2ncn1CCCN1CCN(c2cccc(Cl)c2)CC1
40 | O=c1c2cnc3ccccc3c2ncn1CCN1CCN(c2ccc(F)cc2)CC1
97 | COc1ccccc1N1CCN(CCCCn2cnc3c(cnc4ccccc43)c2=O)CC1
89 | COc1cccc(N2CCN(CCCn3cnc4c(cnc5ccccc54)c3=O)CC2)c1
90 | O=c1c2cnc3ccccc3c2ncn1CCN1CCN(c2ccccc2Cl)CC1
93 | O=c1c2cnc3ccccc3c2ncn1CCCCN1CCN(c2ccccc2)CC1
93 | O=c1c2cnc3ccccc3c2ncn1CCN1CCN(c2cccc(Cl)c2)CC1
11 | COc1ccc(N2CCN(CCCCn3cnc4c(cnc5ccccc54)c3=O)CC2)cc1
75 | O=c1c2cnc3ccccc3c2ncn1CCCCN1CCN(c2ccc(F)cc2)CC1
95 | O=c1c2cnc3ccccc3c2ncn1CCCN1CCN(c2ccccc2)CC1
92 | O=c1c2cnc3ccccc3c2ncn1CCCN1CCN(c2ccccc2F)CC1
85 | O=c1c2cnc3ccccc3c2ncn1CCCN1CCN(c2ccc(F)cc2)CC1
93 | COc1ccccc1N1CCN(CCCn2cnc3c(cnc4ccc(C)cc43)c2=O)CC1
47 | O=c1c2cnc3ccccc3c2ncn1CCN1CCN(c2ccccc2F)CC1
90 | Cc1ccc2c(c1)ncc1c(=O)n(CCCCN3CCN(c4ccccc4F)CC3)cnc12
72 | Cc1ccc2ncc3c(=O)n(CCCCN4CCN(c5ccc(F)cc5)CC4)cnc3c2c1
9 | COc1ccc(N2CCN(CCn3cnc4c(cnc5cc(C)ccc54)c3=O)CC2)cc1
0 | COc1ccc(N2CCN(CCCn3cnc4c(cnc5ccccc54)c3=O)CC2)cc1
92 | O=c1c2cnc3ccccc3c2ncn1CCCCN1CCN(c2ccccc2Cl)CC1
85 | O=c1c2cnc3ccccc3c2ncn1CCCN1CCN(c2cccc(C(F)(F)F)c2)CC1
87 | O=c1c2cnc3ccccc3c2ncn1CCCN1CCN(c2ccccc2Cl)CC1
99 | COc1ccccc1N1CCN(CCCCn2cnc3c(cnc4cc(C)ccc43)c2=O)CC1
86 | Cc1ccc2c(c1)ncc1c(=O)n(CCCN3CCN(c4ccccc4)CC3)cnc12
99 | COc1ccccc1N1CCN(CCCCn2cnc3c(cnc4ccc(C)cc43)c2=O)CC1
89 | O=c1c2cnc3ccccc3c2ncn1CCCCN1CCN(c2cccc(C(F)(F)F)c2)CC1
